Test results: ChEMBL document CHEMBL1141529, “Design and synthesis of 3-arylpyrrolidine-2-carboxamide derivatives as melanocortin-4 receptor ligands” (Bioorg Med Chem Lett, 2008)

What was measured:
Melanocortin receptor 4 [1] = target: T1, Melanocortin receptor 4 (Homo sapiens, UniProt P32245); experiment: Displacement of [125]NDPMSH from human MC4 receptor expressed in HEK293 cells; format: cell-based
Melanocortin receptor 4 [2] = target: T1, Melanocortin receptor 4; experiment: Antagonist activity at MC4 receptor assessed as inhibition of alpha-MSH-stimulated cAMP production; format: functional
[3] = Plasma clearance in rat at 5 mg/kg, iv; format: ADME, organism-based; set-up: dose 5 mg/kg, route intravenous
Method in brief: (§1)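 Single intravenous injection at 5 mg/kg in rats. Clearance, volume of distribution and half-life are derived from plasma concentrations.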

[4] = Volume of distribution in rat at 5 mg/kg, iv; format: ADME, organism-based; set-up: dose 5 mg/kg, route intravenous; settings: in vivo; method in brief: as §1
[5] = Half life in rat at 5 mg/kg, iv; format: ADME, organism-based; set-up: dose 5 mg/kg, route intravenous; settings: in vivo; method in brief: as §1
Rattus norvegicus = experiment: AUC in rat at 10 mg/kg, po; format: ADME, organism-based, Plasma; set-up: dose 10 mg/kg, route oral; settings: in vivo
Method in brief: (§2)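 Rats dosed orally at 10 mg/kg. Cmax and AUC are plasma values. Absolute bioavailability is referenced to a separate intravenous 5 mg/kg dose.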

[6] = Absolute bioavailability in rat at 10 mg/kg, po; format: ADME, organism-based; settings: in vivo; method in brief: as §2
[7] = Cmax in rat at 10 mg/kg, po; format: ADME, organism-based; set-up: dose 10 mg/kg, route oral; settings: in vivo; method in brief: as §2
Melanocortin receptor 4 [8] = target: T1, Melanocortin receptor 4; experiment: Agonist activity at MC4 receptor by cAMP assay; format: functional

T1 sequence (P32245 whole entry): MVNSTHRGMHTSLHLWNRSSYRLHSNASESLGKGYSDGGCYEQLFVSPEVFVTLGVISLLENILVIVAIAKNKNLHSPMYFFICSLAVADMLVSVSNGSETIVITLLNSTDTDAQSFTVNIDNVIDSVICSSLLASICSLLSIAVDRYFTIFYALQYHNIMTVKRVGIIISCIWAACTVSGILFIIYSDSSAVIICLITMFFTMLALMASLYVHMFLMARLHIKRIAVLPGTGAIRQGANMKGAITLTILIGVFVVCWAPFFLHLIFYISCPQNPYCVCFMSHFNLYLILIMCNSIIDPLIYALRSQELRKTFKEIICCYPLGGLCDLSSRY

| Ki (Melanocortin receptor 4 [1]) [nM] | SMILES | also measured |
| --- | --- | --- |
| 17 | COC(=O)N1CC[C@H](c2ccc(Cl)cc2)[C@@H]1C(=O)N1CCN(c2ccc(C)cc2[C@@H](N)C(C)C)CC1 (stereo in doubt; form 1) | IC50 (Melanocortin receptor 4 [2]): 720 nM |
| 6.5 | Cc1ccc(N2CCN(C(=O)[C@H]3[C@@H](c4ccc(Cl)cc4)CCN3C(=O)N(C)C)CC2)c([C@@H](N)C(C)C)c1 (stereo in doubt; form 2) | IC50 (Melanocortin receptor 4 [2]): 93 nM; clearance [3]: 20 mL/min/kg; Vd [4]: 17.2 L/kg; half-life [5]: 4.3 h; AUC (Rattus norvegicus): 533 ng·h/mL; bioavailability [6]: 7.2%; Cmax [7]: 35 ng/mL |
| 92 | Cc1ccc(N2CCN(C(=O)[C@@H]3[C@@H](c4ccc(Cl)cc4)CCN3C(=O)[C@H]3Cc4ccccc4CN3)CC2)c([C@@H](N)C(C)C)c1 | EC50 (Melanocortin receptor 4 [8]): 15000 nM; Emax (Melanocortin receptor 4 [8]): 21% |
| 97 | CC(=O)N1CC[C@H](c2ccc(C)cc2)[C@@H]1C(=O)N1CCN(c2ccc(C)cc2[C@@H](N)C(C)C)CC1 |  |
| 7.4 | Cc1ccc(N2CCN(C(=O)[C@H]3[C@@H](c4ccc(Cl)cc4)CCN3C(=O)N(C)C)CC2)c([C@@H](N)C(C)C)c1 (stereo in doubt; form 1) | IC50 (Melanocortin receptor 4 [2]): 190 nM |
| 11 | CC(=O)N1CC[C@H](c2ccc(Cl)cc2)[C@@H]1C(=O)N1CCN(c2ccc(C)cc2[C@@H](N)C(C)C)CC1 (stereo in doubt; form 2) | IC50 (Melanocortin receptor 4 [2]): 520 nM |
| 52 | Cc1ccc(N2CCN(C(=O)[C@@H]3NCC[C@@H]3c3ccc(Cl)cc3)CC2)c([C@@H](N)C(C)C)c1 | IC50 (Melanocortin receptor 4 [2]): 310 nM |
| 18 | CCOC(=O)N1CC[C@H](c2ccc(Cl)cc2)[C@@H]1C(=O)N1CCN(c2ccc(Cl)cc2[C@@H](N)C(C)C)CC1 |  |
| 42 | CCOC(=O)N1CC[C@H](c2ccc(Cl)cc2)[C@H]1C(=O)N1CCN(c2ccc(C)cc2[C@@H](N)C(C)C)CC1 |  |
| 130 | CCOC(=O)N1CC[C@@H](c2ccc(Cl)cc2)[C@H]1C(=O)N1CCN(c2ccc(C)cc2[C@@H](N)C(C)C)CC1 |  |
| 74 | CCOC(=O)N1CC[C@H](c2ccc(Cl)cc2)[C@@H]1C(=O)N1CCN(c2ccc(F)cc2[C@@H](N)C(C)C)CC1 |  |
| 16 | CCOC(=O)N1CC[C@H](c2ccc(Cl)cc2)[C@@H]1C(=O)N1CCN(c2ccc(C)cc2[C@@H](N)C(C)C)CC1 (stereo in doubt; form 1) | IC50 (Melanocortin receptor 4 [2]): 640 nM |
| 79 | Cc1ccc(N2CCN(C(=O)[C@@H]3[C@@H](c4ccc(Cl)cc4)CCN3C(=O)C(C)(C)C)CC2)c([C@@H](N)C(C)C)c1 |  |
| 40 | Cc1ccc(N2CCN(C(=O)[C@H]3[C@@H](c4ccc(Cl)cc4)CCN3S(C)(=O)=O)CC2)c([C@@H](N)C(C)C)c1 |  |
| 110 | CC(C)[C@H](N)c1cccc(F)c1N1CCN(C(=O)C2NCCC2c2ccc(Cl)cc2)CC1 (some centres undefined) |  |
| 7.2 | Cc1ccc(N2CCN(C(=O)[C@H]3[C@@H](c4ccc(Cl)cc4)CCN3C(=O)C(C)(C)C)CC2)c([C@@H](N)C(C)C)c1 |  |
| 53 | COC(=O)N1CC[C@@H](c2ccc(Cl)cc2)[C@H]1C(=O)N1CCN(c2ccc(C)cc2[C@@H](N)C(C)C)CC1 |  |
| 340 | CC(C)C[C@H](N)c1cc(C(F)(F)F)ccc1N1CCN(C(=O)C2NC(=O)CC2c2ccc(Cl)cc2)CC1 (some centres undefined) |  |
| 52 | CCCC(=O)N1CC[C@H](c2ccc(Cl)cc2)[C@H]1C(=O)N1CCN(c2ccc(C)cc2[C@@H](N)C(C)C)CC1 |  |

The remaining lines, values behind:

| SMILES | Ki (Melanocortin receptor 4 [1]) [nM] | also measured |
| --- | --- | --- |
| COC(=O)N1CC[C@H](c2ccc(Cl)cc2)[C@H]1C(=O)N1CCN(c2ccc(C)cc2[C@@H](N)C(C)C)CC1 | 59 |  |
| CC(=O)N1CC[C@@H](c2ccc(Cl)cc2)[C@H]1C(=O)N1CCN(c2ccc(C)cc2[C@@H](N)C(C)C)CC1 | 120 |  |
| CC(C)C[C@H](N)c1cc(Cl)ccc1N1CCN(C(=O)C2NCCC2c2ccc(Cl)cc2)CC1 (some centres undefined) | 96 |  |
| CC(C)C[C@H](N)c1cc(Cl)ccc1N1CCN(C(=O)[C@@H]2NCC[C@@H]2c2ccc(Cl)cc2Cl)CC1 |  | IC50 (Melanocortin receptor 4 [2]): 1500 nM |
| Cc1ccc(N2CCN(C(=O)[C@@H]3[C@H](c4ccc(Cl)cc4)CCN3C(=O)N(C)C)CC2)c([C@@H](N)C(C)C)c1 | 190 |  |
| CC(C)[C@H](N)c1cccc(F)c1N1CCN(C(=O)C2NCCC2c2ccc(Cl)cc2Cl)CC1 (some centres undefined) | 560 |  |
| CC(=O)N1CC[C@H](c2ccc(F)cc2)[C@@H]1C(=O)N1CCN(c2ccc(C)cc2[C@@H](N)C(C)C)CC1 | 330 |  |
| CC(=O)N1CC[C@@H](c2ccc(Cl)cc2)[C@@H]1C(=O)N1CCN(c2ccc(C)cc2[C@@H](N)C(C)C)CC1 | 180 |  |
| Cc1ccc(N2CCN(C(=O)[C@@H]3[C@@H](c4ccc(Cl)cc4)CCN3C(=O)OC(C)C)CC2)c([C@@H](N)C(C)C)c1 | 68 |  |
| CC(C)C[C@H](N)c1cc(Cl)ccc1N1CCN(C(=O)C2NCCC2c2ccc(Cl)cc2Cl)CC1 (some centres undefined) | 190 |  |
| CC(C)[C@H](N)c1cccc(F)c1N1CCN(C(=O)[C@@H]2NCC[C@@H]2c2ccc(Cl)cc2)CC1 |  | IC50 (Melanocortin receptor 4 [2]): 960 nM |
| CC(=O)N1CC[C@H](c2ccc(Cl)cc2)[C@H]1C(=O)N1CCN(c2ccc(C)cc2[C@@H](N)C(C)C)CC1 | 78 |  |
| COC(=O)N1CC[C@H](c2ccc(Cl)cc2)[C@@H]1C(=O)N1CCN(c2ccc(C)cc2[C@@H](N)C(C)C)CC1 (stereo in doubt; form 2) | 18 |  |
| CC(=O)N1CC[C@H](c2ccc(C(F)(F)F)cc2)[C@@H]1C(=O)N1CCN(c2ccc(C)cc2[C@@H](N)C(C)C)CC1 | 54 |  |
| CC(=O)N1CC[C@H](c2ccc(Cl)cc2)[C@@H]1C(=O)N1CCN(c2ccc(C)cc2[C@@H](N)C(C)C)CC1 (stereo in doubt; form 1) | 24 |  |
| CC(=O)N1CC[C@H](c2ccccc2)[C@@H]1C(=O)N1CCN(c2ccc(C)cc2[C@@H](N)C(C)C)CC1 | 1800 |  |
| Cc1ccc(N2CCN(C(=O)C3NCCC3c3ccc(Cl)cc3)CC2)c([C@@H](N)C(C)C)c1 (some centres undefined) | 56 |  |
| CC(C)C[C@H](N)c1cc(C(F)(F)F)ccc1N1CCN(C(=O)[C@@H]2NCC[C@@H]2c2ccc(Cl)cc2)CC1 |  | IC50 (Melanocortin receptor 4 [2]): 2400 nM |
| CCOC(=O)N1CC[C@H](c2ccc(Cl)cc2)[C@@H]1C(=O)N1CCN(c2ccc(C)cc2[C@@H](N)C(C)C)CC1 (stereo in doubt; form 2) | 11 |  |
| CCC(=O)N1CC[C@H](c2ccc(Cl)cc2)[C@H]1C(=O)N1CCN(c2ccc(C)cc2[C@@H](N)C(C)C)CC1 | 62 |  |
| Cc1ccc(N2CCN(C(=O)[C@H]3[C@@H](c4ccc(Cl)cc4)CCN3C(=O)OC(C)C)CC2)c([C@@H](N)C(C)C)c1 | 12 |  |
| Cc1ccc(N2CCN(C(=O)[C@@H]3[C@@H](c4ccc(Cl)cc4)CCN3C(=O)C3CCC3)CC2)c([C@@H](N)C(C)C)c1 | 55 |  |
| CC(C)C[C@H](N)c1cc(C(F)(F)F)ccc1N1CCN(C(=O)C2NCCC2c2ccc(Cl)cc2)CC1 (some centres undefined) | 98 |  |
| Cc1ccc(N2CCN(C(=O)[C@H]3[C@@H](c4ccc(Cl)cc4)CCN3C(=O)[C@H]3Cc4ccccc4CN3)CC2)c([C@@H](N)C(C)C)c1 | 1.1 | EC50 (Melanocortin receptor 4 [8]): 3500 nM; Emax (Melanocortin receptor 4 [8]): 44% |
| Cc1ccc(N2CCN(C(=O)[C@H]3[C@@H](c4ccc(Cl)cc4)CCN3C(C)C)CC2)c([C@@H](N)C(C)C)c1 | 110 |  |
| COc1ccc([C@H]2CCN(C(C)=O)[C@H]2C(=O)N2CCN(c3ccc(C)cc3[C@@H](N)C(C)C)CC2)cc1 | 45 |  |
| CC(C)C[C@H](N)c1cc(C(F)(F)F)ccc1N1CCN(C(=O)C2(Cc3ccc(Cl)cc3)COC(=O)N2)CC1 (some centres undefined) | 550 |  |
| Cc1ccc(N2CCN(C(=O)[C@H]3[C@@H](c4ccc(Cl)cc4)CCN3C)CC2)c([C@@H](N)C(C)C)c1 | 160 |  |
| CCOC(=O)N1CC[C@H](c2ccc(Cl)cc2)[C@@H]1C(=O)N1CCN(c2ccccc2[C@@H](N)C(C)C)CC1 | 94 |  |
